{"data": "Results collected from several papers", "cell line": "MCF7", "effect on": "cell growth or viability", "note": "Each line is one published result; the experiments were not run side by side."}
{"Structure (SMILES)": "FC(F)(F)c1cccc(Nc2ncnc3ccc(-c4ccc(CN5CCOCC5)cc4)cc23)c1", "test": "MTT", "setting": "24 h", "IC50 [µM]": 4.05}
{"Structure (SMILES)": "COc1ccc(C(=O)O[C@@H]2CN3Cc4c(cc5c(c4OC)OCO5)[C@@]24C=C[C@H](OC)C[C@@H]34)cc1", "test": "WST-1", "IC50 [µM]": "> 10"}
{"Structure (SMILES)": "Oc1ncnc2cc(Nc3nc(-c4ccc(Br)cc4)cs3)ccc12", "test": "MTT", "IC50 [µM]": 4.92}
{"Structure (SMILES)": "COc1cccc2c3c(c[n+](C)c12)sc1cccc(F)c13", "test": "MTT", "setting": "72 h", "IC50 [µM]": 3}
{"Structure (SMILES)": "O=C1Nc2c(C(F)(F)F)cccc2[C@@]1(c1ccc(O)cc1)c1ccc(OC(F)(F)F)cc1", "test": "resazurin", "setting": "72 h", "IC50 [µM]": 0.014}
{"Structure (SMILES)": "COc1cccc2c1C(=O)c1c(O)c3c(c(O)c1C2=O)C[C@@](O)(C(=O)CO)C[C@@H]3O[C@H]1C[C@H](N)[C@H](O)[C@H](C)O1", "test": "SRB", "IC50 [µM]": 0.06}
{"Structure (SMILES)": "O=C(NC(=S)Nc1ccc([N+](=O)[O-])cc1)c1ccc2ccccc2c1", "setting": "48 h", "IC50 [µM]": 7.7}
{"Structure (SMILES)": "Fc1ccc(-c2nc3ccccc3n2Cc2ccccc2)cc1", "test": "MTT", "IC50 [µM]": 31.5}
{"Structure (SMILES)": "O=C(NC(=S)N1CCCCC1)c1ccc2ccccc2c1", "setting": "48 h", "IC50 [µM]": 7.32}
{"Structure (SMILES)": "Clc1ccnc2c1ccc1c(Cl)ccnc12", "test": "MTT", "setting": "48 h", "IC50 [µM]": "> 50"}
{"Structure (SMILES)": "Cc1cc(C)n(-c2nc(Nc3ccc(Br)cc3)nc(N3CCOCC3)n2)n1", "test": "MTT", "setting": "72 h", "IC50 [µM]": 4.53}
{"Structure (SMILES)": "COc1cc(OC)c(/C=C/S(=O)(=O)Nc2ccc(OC)c(N)c2)c(OC)c1", "test": "trypan blue", "setting": "96 h", "IC50 [µM]": 0.004}
{"Structure (SMILES)": "CCN(CC)C/C=N/NC(=O)Nc1cc2c(Nc3ccc(F)c(Cl)c3)ncnc2cc1OC", "test": "MTT", "setting": "72 h", "IC50 [µM]": 3.28}
{"Structure (SMILES)": "CC(C)(C)c1ccc(S(=O)(=O)NN=Cc2cn(CCN3CCOCC3)c3ccccc23)cc1", "test": "MTT", "setting": "48 h", "IC50 [µM]": 67.8}
{"Structure (SMILES)": "O=C(N/N=C/c1cccn1CCCN1CCOCC1)Nc1cc2c(Nc3ccc(F)c(Cl)c3)ncnc2cc1O[C@H]1CCOC1", "test": "MTT", "setting": "72 h", "IC50 [µM]": 5.57}
{"Structure (SMILES)": "COc1ccnc(Nc2ccc3ncnc(Nc4cccc(C(F)(F)F)c4)c3c2)c1", "test": "MTT", "setting": "24 h", "IC50 [µM]": 5.84}
{"Structure (SMILES)": "CSc1nc(/N=C/c2ccc(O)cc2)n(-c2ccc(C(=O)O)cc2)n1", "test": "MTT", "IC50 [µM]": 34.8}
{"Structure (SMILES)": "c1ccc2[nH]c(-c3ccc4c(c3)OCO4)nc2c1", "test": "MTT", "setting": "48 h", "IC50 [µM]": "> 100"}
{"Structure (SMILES)": "O=c1c(O)c(-c2ccc(O)c(O)c2)oc2cc(O)cc(O)c12", "test": "WST-1", "setting": "48 h", "IC50 [µM]": 11.7}
{"Structure (SMILES)": "COc1cccc2c1C(=O)c1c(O)c3c(c(O)c1C2=O)C[C@@](O)(C(=O)CO)C[C@@H]3O[C@H]1C[C@H](N)[C@H](O)[C@H](C)O1", "test": "MTT", "IC50 [µM]": 19.7}
{"Structure (SMILES)": "CC(C)Cc1ccc(-c2nn(-c3ccc(S(C)(=O)=O)cc3)cc2/C=N/N=c2\\[nH]c(-c3ccc(Br)cc3)cs2)cc1", "test": "MTT", "setting": "48 h", "IC50 [µM]": 8.26}
{"Structure (SMILES)": "CNc1nc2ccccc2n2c(-c3cccc(OC)c3)cnc12", "test": "neutral red", "setting": "96 h", "IC50 [µM]": 0.217}
{"Structure (SMILES)": "O=C(N/N=C/CN1CCOCC1)Nc1cc2c(Nc3ccc(F)c(Cl)c3)ncnc2cc1O[C@H]1CCOC1", "test": "MTT", "setting": "72 h", "IC50 [µM]": 1.08}
{"Structure (SMILES)": "Cc1ccc2c(Br)cc(Br)c(O)c2n1", "test": "MTT", "setting": "48 h", "IC50 [µM]": "> 150"}
{"Structure (SMILES)": "Cc1ccc2nc(-c3ccc(F)cc3)n(Cc3ccccc3)c2c1", "test": "MTT", "IC50 [µM]": 43.1}
{"Structure (SMILES)": "C1CCCC1.C1CCCC1.[Cl][W][Cl]", "test": "MTT", "IC50 [µM]": 630}
{"Structure (SMILES)": "Cc1ccc(O)c(/C=N/c2nc(Oc3ccccc3)nn2-c2ccc(C(=O)O)cc2)c1", "test": "MTT", "IC50 [µM]": 30.3}
{"Structure (SMILES)": "CCn1c(=N)c(C(=O)NCCOC)cc2c(=O)n3ccccc3nc21", "test": "MTT", "setting": "72 h", "IC50 [µM]": "> 100"}
{"Structure (SMILES)": "O=C1C[C@@H](c2ccc(O)cc2)Oc2cc(O)cc(O)c21", "test": "MTT", "setting": "48 h", "IC50 [µM]": 4.75}
{"Structure (SMILES)": "CN(C)C/C=C/C(=O)Nc1cc2c(Nc3ccc(F)c(Cl)c3)ncnc2cc1O[C@H]1CCOC1", "test": "MTT", "setting": "72 h", "IC50 [µM]": 1.8}
{"Structure (SMILES)": "Oc1cccc(Nc2ccc3ncnc(Nc4cccc(C(F)(F)F)c4)c3c2)c1", "test": "MTT", "setting": "24 h", "IC50 [µM]": 20.5}
{"Structure (SMILES)": "Fc1cccc(Cl)c1-c1nc2ccccc2[nH]1", "test": "MTT", "setting": "48 h", "IC50 [µM]": "> 100"}
{"Structure (SMILES)": "COc1cc2ncnc(Nc3ccc(F)c(Cl)c3)c2cc1NC(=O)N/N=C/CN(C)C", "test": "MTT", "setting": "72 h", "IC50 [µM]": 5.38}
{"Structure (SMILES)": "O=C(/C=C/c1ccccc1)c1ccccc1", "test": "resazurin", "setting": "72 h", "IC50 [µM]": "> 50"}
{"Structure (SMILES)": "O=C(N/N=C/c1cccn1CCN1CCCCC1)Nc1cc2c(Nc3ccc(F)c(Cl)c3)ncnc2cc1O[C@H]1CCOC1", "test": "MTT", "setting": "72 h", "IC50 [µM]": 2.41}
{"Structure (SMILES)": "COc1ccc(S(=O)(=O)NN=Cc2cn(CCN3CCOCC3)c3ccccc23)cc1", "test": "MTT", "setting": "48 h", "IC50 [µM]": 62.8}
{"Structure (SMILES)": "CS(=O)(=O)c1ccc(-n2cc(/C=N/N=c3\\[nH]c(-c4ccc(Br)cc4)cs3)c(-c3ccc(Br)cc3)n2)cc1", "test": "MTT", "setting": "48 h", "IC50 [µM]": 16.7}
{"Structure (SMILES)": "COc1cc2ncnc(Nc3ccc(F)c(Cl)c3)c2cc1NC(=O)N/N=C/c1cccn1CCCN1CCOCC1", "test": "MTT", "setting": "72 h", "IC50 [µM]": 1.44}
{"Structure (SMILES)": "CCOc1ccc(-c2nc3ccccc3[nH]2)cc1", "test": "MTT", "setting": "48 h", "IC50 [µM]": "> 100"}
{"Structure (SMILES)": "CC/C(=C(\\c1ccc(O)cc1)c1ccc(OCCNC)cc1)c1ccccc1", "setting": "5 days", "IC50 [µM]": 0.675}
{"Structure (SMILES)": "O=C(NC(=S)Nc1ccccc1)c1ccc2ccccc2c1", "setting": "48 h", "IC50 [µM]": 5.11}
{"Structure (SMILES)": "CC(=O)O[C@H]1C(=O)[C@@]2(C)[C@H]([C@H](OC(=O)c3ccccc3)[C@]3(O)C[C@H](OC(=O)[C@H](O)[C@@H](NC(=O)c4ccccc4)c4ccccc4)C(C)=C1C3(C)C)[C@]1(OC(C)=O)CO[C@@H]1C[C@@H]2O", "test": "MTT", "setting": "48 h", "IC50 [µM]": 0.006}
{"Structure (SMILES)": "Oc1cccc(-c2nc3ccccc3[nH]2)c1", "test": "MTT", "setting": "48 h", "IC50 [µM]": "> 100"}
{"Structure (SMILES)": "Nc1ccc(-c2csc(Nc3ccc4c(O)ncnc4c3)n2)cc1", "test": "MTT", "IC50 [µM]": 8.29}
{"Structure (SMILES)": "CCN(CC)CCCn1cccc1/C=N/NC(=O)Nc1cc2c(Nc3ccc(F)c(Cl)c3)ncnc2cc1OC", "test": "MTT", "setting": "72 h", "IC50 [µM]": 2.43}
{"Structure (SMILES)": "CSc1ccc(-c2nc3ccc(C)cc3[nH]2)cc1", "test": "MTT", "setting": "48 h", "IC50 [µM]": 45}
{"Structure (SMILES)": "O=C1NC(c2ccccc2)(c2ccccc2)C(=O)N1Cc1cn(-c2c3ccccc3nc3ccccc23)nn1", "test": "MTT", "IC50 [µM]": 42.7}
